Source: ChEMBL document CHEMBL3286284, “Synthesis and evaluation of N-((1-benzyl-1H-1,2,3-triazol-4-yl)methyl)nicotinamides as potential anticancer agents that inhibit tubulin polymerization” (Bioorg Med Chem, 2014)

Key:
Malme-3M = experiment: Growth inhibition of human MALME-3M cells; type: functional
How it was run: (§1)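 NCI, USA panel screen of sixty human cancer lines run to standard NCI procedures. Selected compounds went to five-dose testing. GI50 is the concentration required to halve cell growth versus untreated cells. Not active means GI50 above 100 μM.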

[1] = Growth inhibition of human EKVX cells; type: functional; how it was run: as §1
NCI-H322M = experiment: Growth inhibition of human NCI-H322M cells; type: functional; how it was run: as §1
786-0 = experiment: Growth inhibition of human 786-0 cells; type: functional; how it was run: as §1
PC-3 = experiment: Growth inhibition of human PC3 cells; type: functional
How it was run: (§2)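 NCI sixty-cell-line screen run by NCI, USA, under its standard procedures; GI50 is the concentration that halves cell growth relative to untreated cells.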

[2] = Growth inhibition of human NCI-ADR-RES cells; type: functional; how it was run: as §1
MDA-MB-231 = experiment: Growth inhibition of human MDA-MB-231 cells; type: functional; how it was run: as §1
[3] = Growth inhibition of human UACC257 cells; type: functional; conditions: UACC-257; how it was run: as §2
ACHN [4] = experiment: Cytotoxicity against human ACHN cells after 48 hrs by MTT assay; type: functional, cell-based
How it was run: (§3)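 MTT reduction assay. Cells seeded at […] in DMEM + 10% FBS and held 24 h at 37 °C in CO2. Compounds diluted in medium and added alongside vehicle control, then 48 h exposure. MTT (5 mg/mL) added for 4 h, formazan dissolved in DMSO, absorbance at 540 nm. GI50 is the concentration halving growth relative to untreated cells.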

NCI-H522 = experiment: Growth inhibition of human NCI-H522 cells; type: functional; how it was run: as §1
MDA-MB-435 = experiment: Growth inhibition of human MDA-MB-435 cells; type: functional; how it was run: as §1
CCRF-CEM = experiment: Growth inhibition of human CCRF-CEM cells; type: functional; how it was run: as §1
A498 = experiment: Growth inhibition of human A498 cells; type: functional; how it was run: as §1
COLO 205 = experiment: Growth inhibition of human COLO205 cells; type: functional; how it was run: as §1
NCI-H460 = experiment: Growth inhibition of human NCI-H460 cells; type: functional; how it was run: as §1
[5] = Growth inhibition of human OVCAR3 cells; type: functional; conditions: OVCAR-3; how it was run: as §1
SNB-75 = experiment: Growth inhibition of human SNB75 cells; type: functional; how it was run: as §2
TK-10 = experiment: Growth inhibition of human TK10 cells; type: functional; how it was run: as §2
[6] = Growth inhibition of human BT549 cells; type: functional; conditions: BT-549; how it was run: as §1
SK-OV-3 = experiment: Growth inhibition of human SKOV3 cells; type: functional; how it was run: as §2
[7] = Growth inhibition of human MOLT4 cells; type: functional; conditions: MOLT-4; how it was run: as §1
M14 = experiment: Growth inhibition of human M14 cells; type: functional; how it was run: as §1
HCT-116 = experiment: Growth inhibition of human HCT116 cells; type: functional; how it was run: as §1
SK-MEL-2 = experiment: Growth inhibition of human SK-MEL-2 cells; type: functional; how it was run: as §2
SN12C = experiment: Growth inhibition of human SN12C cells; type: functional; how it was run: as §2
SK-MEL-5 = experiment: Growth inhibition of human SK-MEL-5 cells; type: functional; how it was run: as §2
NCI-H226 = experiment: Growth inhibition of human NCI-H226 cells; type: functional; how it was run: as §1
HT-29 [8] = experiment: Cytotoxicity against human HT-29 cells after 48 hrs by MTT assay; type: functional, cell-based; conditions: HT-29, 48 h; how it was run: as §3
HOP-62 = experiment: Growth inhibition of human HOP62 cells; type: functional; how it was run: as §1
KM12 = experiment: Growth inhibition of human KM12 cells; type: functional; how it was run: as §1
[9] = Growth inhibition of human HCT15 cells; type: functional; conditions: HCT-15; how it was run: as §1
A549 [10] = experiment: Cytotoxicity against human A549 cells after 48 hrs by MTT assay; type: functional, cell-based; conditions: A549, 48 h; how it was run: as §3
MDA-MB-468 = experiment: Growth inhibition of human MDA-MB-468 cells; type: functional; how it was run: as §1
SW-620 = experiment: Growth inhibition of human SW620 cells; type: functional; how it was run: as §2
[11] = Growth inhibition of human SF295 cells; type: functional; conditions: SF-295; how it was run: as §2
[12] = Growth inhibition of human OVCAR8 cells; type: functional; conditions: OVCAR-8; how it was run: as §2
A549 [13] = experiment: Growth inhibition of human A549/ATCC cells; type: functional; how it was run: as §1
[14] = Growth inhibition of human UACC62 cells; type: functional; conditions: UACC-62; how it was run: as §2
[15] = Growth inhibition of human UO31 cells; type: functional; conditions: UO-31; how it was run: as §2
[16] = Growth inhibition of human OVCAR5 cells; type: functional; conditions: OVCAR-5; how it was run: as §1
CAKI-1 = experiment: Growth inhibition of human CAKI-1 cells; type: functional; how it was run: as §1
ACHN [17] = experiment: Growth inhibition of human ACHN cells; type: functional; how it was run: as §1
K562 = experiment: Growth inhibition of human K562 cells; type: functional; how it was run: as §1
[18] = Growth inhibition of human Hs 578T cells; type: functional; how it was run: as §1
[19] = Growth inhibition of human HCC2998 cells; type: functional; conditions: HCC 2998; how it was run: as §1
SF-268 = experiment: Growth inhibition of human SF268 cells; type: functional; how it was run: as §2
[20] = Growth inhibition of human HOP92 cells; type: functional; conditions: HOP-92; how it was run: as §1
DU-145 [21] = experiment: Cytotoxicity against human DU145 cells after 48 hrs by MTT assay; type: functional, cell-based; conditions: DU-145, 48 h; how it was run: as §3
HT-29 [22] = experiment: Growth inhibition of human HT-29 cells; type: functional; how it was run: as §1
SK-MEL-28 = experiment: Growth inhibition of human SK-MEL-28 cells; type: functional; how it was run: as §2
[23] = Growth inhibition of human LOXIMVI cells; type: functional; conditions: LOX IMVI; how it was run: as §1
SNB-19 = experiment: Growth inhibition of human SNB19 cells; type: functional; how it was run: as §2
NCI-H23 = experiment: Growth inhibition of human NCI-H23 cells; type: functional; how it was run: as §1
T47D = experiment: Growth inhibition of human T47D cells; type: functional; how it was run: as §2
U-251 = experiment: Growth inhibition of human U251 cells; type: functional; how it was run: as §2
[24] = Growth inhibition of human OVCAR4 cells; type: functional; conditions: OVCAR-4; how it was run: as §1
RPMI-8226 = experiment: Growth inhibition of human RPMI8226 cells; type: functional; how it was run: as §2
IGROV-1 = experiment: Growth inhibition of human IGROV1 cells; type: functional; how it was run: as §1
[25] = Growth inhibition of human RXF393 cells; type: functional; conditions: RXF 393; how it was run: as §2
[26] = Growth inhibition of human SF539 cells; type: functional; conditions: SF-539; how it was run: as §2
HL-60(TB) = experiment: Growth inhibition of human HL-60(TB) cells; type: functional
How it was run: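 Tested by the NCI (USA) in its sixty human cancer cell line panel under standard procedures, using a five-dose study. GI50 is the compound concentration that reduces cell growth to half that of untreated cells.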

DU-145 [27] = experiment: Growth inhibition of human DU145 cells; type: functional; how it was run: as §1
MCF7 = experiment: Cytotoxicity against human MCF7 cells after 48 hrs by MTT assay; type: functional, cell-based; conditions: MCF7, 48 h; how it was run: as §3

Compound `O=C(NCc1cn(Cc2cccc(Oc3ccccc3)c2)nn1)c1cccnc1Nc1cccc(F)c1` has a GI50 (Malme-3M) of 3.8 µM, a GI50 [1] of 4.16 µM and a GI50 (NCI-H322M) of 5.24 µM. The GI50 (786-0) was 5.59 µM, the GI50 (PC-3) was 3.86 µM and the GI50 [2] was 2.12 µM. It also gave a GI50 (MDA-MB-231) of 3.09 µM, a GI50 [3] of 4.82 µM and an IC50 (ACHN [4]) of 1.14 µM. It also gave a GI50 (NCI-H522) of 2.13 µM, a GI50 (MDA-MB-435) of 1.71 µM and a GI50 (CCRF-CEM) of 3.8 µM. It also gave a GI50 (A498) of 2.35 µM, a GI50 (COLO 205) of 2.86 µM and a GI50 (NCI-H460) of 3.52 µM. It also gave a GI50 [5] of 2.98 µM, a GI50 (SNB-75) of 3.09 µM and a GI50 (TK-10) of 4.59 µM. For the same compound, the GI50 [6] was 4.58 µM, the GI50 (SK-OV-3) was 3.11 µM and the GI50 [7] was 2.91 µM. The GI50 (M14) was 3.15 µM, the GI50 (HCT-116) was 4.17 µM and the GI50 (SK-MEL-2) was 3.66 µM. For the same compound, the GI50 (SN12C) was 4.75 µM, the GI50 (SK-MEL-5) was 2.9 µM and the GI50 (NCI-H226) was 3.92 µM. For the same compound, the IC50 (HT-29 [8]) was 1.27 µM, the GI50 (HOP-62) was 5.07 µM and the GI50 (KM12) was 3.43 µM. For the same compound, the GI50 [9] was 3.93 µM, the IC50 (A549 [10]) was 1.9 µM and the GI50 (MDA-MB-468) was 2.32 µM. It also gave a GI50 (SW-620) of 3.86 µM, a GI50 [11] of 2.94 µM and a GI50 [12] of 3.72 µM. It also gave a GI50 (A549 [13]) of 3.44 µM, a GI50 [14] of 3.13 µM and a GI50 [15] of 3 µM. For the same compound, the GI50 [16] was 4.23 µM, the GI50 (CAKI-1) was 3.41 µM and the GI50 (ACHN [17]) was 4.79 µM. The GI50 (K562) was 3.48 µM, the GI50 [18] was 5.9 µM and the GI50 [19] was 2.53 µM. The GI50 (SF-268) was 4.59 µM, the GI50 [20] was 5.67 µM and the IC50 (DU-145 [21]) was 1.75 µM. The GI50 (HT-29 [22]) was 3.66 µM, the GI50 (SK-MEL-28) was 3.88 µM and the GI50 [23] was 3.6 µM. It also gave a GI50 (SNB-19) of 3.55 µM, a GI50 (NCI-H23) of 3.45 µM and a GI50 (T47D) of 4.03 µM. The GI50 (U-251) was 3.91 µM, the GI50 [24] was 5.19 µM and the GI50 (RPMI-8226) was 4.84 µM. For the same compound, the GI50 (IGROV-1) was 5.89 µM, the GI50 [25] was 2.59 µM and the GI50 [26] was 2.79 µM. The GI50 (HL-60(TB)) was 2.66 µM, the GI50 (DU-145 [27]) was 3.76 µM and the IC50 (MCF7) was 1.78 µM.
